The values that follow come from ChEMBL document CHEMBL4138068, “Aryl-alkyl-lysines: small molecular membrane-active antiplasmodial agents” (Medchemcomm, 2017).

Each structure is given as a SMILES string.

The nature of data set [1]: Toxicity in Balb/c mouse at 5.5 to 175 mg/kg, iv for 14 days. Format: organism-based. The following applies: in vivo. Summed up: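 Female Balb/c mice, 6-8 weeks old, dosed intravenously in PBS at 175, 55, 17.5 and 5.5 mg/kg. Adverse effects were observed directly for 4 h and mortality for 14 days. LD50 was calculated from survival with the Spearman-Karber equation.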

The test system of data set [2] is Mus musculus. The data set is described as follows: Toxicity in Plasmodium berghei ANKA infected in Swiss-Harlan mouse model of cerebral malaria assessed as induction of mouse death at 30 mg/kg, ip for 4 days dosed 2 hrs post infection and measured 5 days post infection by Giemsa staining based Peter's 4 day test. The class given is organism-based. The following applies: in vivo, 120 h.

In data set [3] the test system is Plasmodium falciparum. The data set is described as follows: Antimalarial activity against […] Plasmodium falciparum MRC2 cultured in human O+ erythrocytes assessed as reduction in parasite growth incubated for 48 hrs by SYBR green I based fluorescence assay. Format: functional, organism-based. The following applies: MRC2, 48 h. The gist of the method:
(§1)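 Sorbitol-synchronized ring-stage cultures (2% haematocrit, 1% parasitaemia) exposed for 48 h to serial dilutions in complete RPMI, top concentration 10µM. CQ was the positive control and drug-free wells the negative control. Growth was read by SYBR Green I lysis buffer, 1 h at 37°C in the dark, fluorescence ex 485/em 530 nm. IC50 came from sigmoidal curve fits, checked by Giemsa smears.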

The subject of data set [4] is Plasmodium falciparum. As to the kind of experiment: Antimalarial activity against Plasmodium falciparum 3D7 cultured in human O+ erythrocytes assessed as reduction in parasite growth incubated for 48 hrs by SYBR green I based fluorescence assay. The class given is functional, organism-based. The following applies: 3D7, 48 h. The gist of the method: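 Sorbitol-synchronized ring-stage cultures (2% haematocrit, 1% parasitaemia) were exposed to serial dilutions in complete RPMI, top concentration 10 µM, for 48 h. Chloroquine served as positive control and no compound as negative control. Lysis buffer with SYBR Green I (Tris pH 7.5, EDTA, saponin, Triton X-100) was added for 1 h in the dark at 37°C. Fluorescence was read at ex 485/em 530 nm, and IC50 came from sigmoidal curves, checked against Giemsa smears.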

Data set [5] deals with Mus musculus. As to the kind of experiment: Toxicity in Balb/c mouse assessed as effect on creatinine level level at 17.5 mg/kg, iv. The settings on record: in vivo.
For data set [6], the system named is Mus musculus. As to the kind of experiment: Toxicity in Balb/c mouse assessed as effect on blood electrochemical balance by measuring sodium level at 20 mg/kg, iv. The settings on record: in vivo. Format: organism-based.
Data set [7] relates to Mus musculus. The data set is described as follows: Toxicity in Balb/c mouse assessed as effect on ALT level level at 20 mg/kg, iv. Format: organism-based. The following applies: in vivo.
In data set [8] the test system is Mus musculus. As to the kind of experiment: Toxicity in Balb/c mouse assessed as effect on urea nitrogen level level at 20 mg/kg, iv. Format: organism-based. The following applies: in vivo.
In data set [9] the test system is Mus musculus. As to the kind of experiment: Toxicity in Balb/c mouse assessed as effect on blood electrochemical balance by measuring potassium level at 20 mg/kg, iv. Format: organism-based. The settings on record: in vivo.
The test system of data set [10] is Plasmodium falciparum. As to the kind of experiment: Antimalarial activity against […] Plasmodium falciparum RKL9 cultured in human O+ erythrocytes assessed as reduction in parasite growth incubated for 48 hrs by SYBR green I based fluorescence assay. Format: functional, organism-based. The following applies: RKL9, 48 h. Summed up:
as §1

Data set [11] concerns Mus musculus. The data set is described as follows: Toxicity in Plasmodium berghei ANKA infected in Swiss-Harlan mouse model of cerebral malaria assessed as induction of prolonged malaise at 30 mg/kg, ip for 4 days dosed 2 hrs post infection and measured 5 days post infection by Giemsa staining based Peter's 4 day test. Format: organism-based. The following applies: in vivo, 120 h.

Data set [12] can be described thus: Selectivity index, ratio of HC50 for haemolytic activity in human erythrocytes to IC50 for antimalarial activity against Plasmodium falciparum 3D7 cultured in human O+ erythrocytes. The class given is toxicity, cell-based. The following applies: read-out: Selectivity Index.
For data set [13], the system named is Mus musculus. As to the kind of experiment: Toxicity in Balb/c mouse assessed as effect on AST level level at 20 mg/kg, iv. The settings on record: in vivo. The class given is organism-based.
For data set [14], the system named is Plasmodium berghei. As to the kind of experiment: Antimalarial activity against Plasmodium berghei ANKA infected in Swiss-Harlan mouse model of cerebral malaria assessed as time duration for complete mouse mortality at 20 mg/kg, ip for 4 days dosed 2 hrs post infection and measured 5 days post infection by Giemsa staining based Peter's 4 day test (reference value: =<7 days). Format: functional. Summed up:
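Female Swiss mice, 6-8 weeks old, infected IP with 10⁷ P. berghei ANKA parasitized RBCs. Starting 2 h post-infection, 20 mg/kg IP (PBS vehicle; PBS-only controls) every 24 h for four days, n=4. Day-5 parasitemia read from Giemsa-stained tail-blood smears; survival followed until death.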

Data set [15] is described as follows: Haemolytic activity in human erythrocytes assessed as induction of hemolysis incubated for 1 hr. Format: cell-based, Erythrocyte. Summed up: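 Human erythrocytes from fresh heparinized blood were suspended at 5 vol% in PBS (pH 7.4), mixed 3:1 with serially diluted compound, and incubated 1 h at 37°C. Controls were no compound and 1 vol% Triton X-100. After centrifugation, supernatant A540 gave % haemolysis relative to the Triton control. HC50 is the mean ± SEM of at least two independent experiments, each run in triplicate.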

In data set [16] the test system is Plasmodium berghei. As to the kind of experiment: Antimalarial activity against Plasmodium berghei ANKA infected in Swiss-Harlan mouse model of cerebral malaria assessed as reduction in parasitemia at 20 mg/kg, ip for 4 days dosed 2 hrs post infection and measured 5 days post infection by Giemsa staining based Peter's 4 day test. Format: functional. Set-up: scale not given: the % may be the effect or the level left. The gist of the method: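 Female Swiss mice (6-8 weeks) were infected IP with 10⁷ P. berghei ANKA-parasitized RBCs. Two hours later, groups (n=4) received 20 mg/kg IP or PBS control, repeated every 24 h for four days. Parasitemia was read on day 5 from Giemsa-stained tail-blood smears, and survival was followed until death.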

Data set [17] relates to Mus musculus. As to the kind of experiment: Toxicity in Balb/c mouse assessed as effect on blood electrochemical balance by measuring chloride level at 20 mg/kg, iv. The class given is organism-based. The following applies: in vivo.

For the compound `CCCCCCN(Cc1cccc2ccccc12)C(=O)C(CCCCNC(=O)OC(C)(C)C)NC(=O)OC(C)(C)C.O=C(O)C(F)(F)F.O=C(O)C(F)(F)F` (stereo not given), in [1], the LD50 at 336 h is 98 mg/kg. The Activity result is “Toxic” with Mus musculus [2]; “Non-Toxic” with Mus musculus [5]; “Non-Toxic” in the data set on Mus musculus [6]; “Non-Toxic” in the data set with Mus musculus [7]; “Non-Toxic” in the data set with Mus musculus [8]; “Non-Toxic” in the data set on Mus musculus [9]. The Activity result is “Toxic” in the data set on Mus musculus [11], “Non-Toxic” in the data set with Mus musculus [13], 60% in the data set on Plasmodium berghei [16] and “Non-Toxic” in the data set on Mus musculus [17]. For the same compound, the figures for the IC50 in the data set on Plasmodium falciparum [3], in the data set with Plasmodium falciparum [4] and with Plasmodium falciparum [10] were 5 µM, 1 µM and 1.4 µM, respectively. For the same compound, in data set [12], the selectivity ratio is 850. Besides, the Time in the data set on Plasmodium berghei [14] came to 12 days. In data set [15], the HC50 at 1 h was 850 µM.
Regarding `CCCCCCCCN(Cc1ccccc1)C(=O)C(CCCCNC(=O)OC(C)(C)C)NC(=O)OC(C)(C)C` (stereo not given), the half-maximal inhibitory concentration (IC50) with Plasmodium falciparum [4] came out at 4 µM. Besides, the selectivity ratio in [12] was 141. Besides, the 50% haemolytic concentration (HC50) at 1 h in [15] is 564 µM.
Regarding `CCCCCCN(Cc1ccccc1)C(=O)C(CCCCNC(=O)OC(C)(C)C)NC(=O)OC(C)(C)C` (stereo not given), in the data set with Plasmodium falciparum [4], the IC50 is > 5 µM. Moreover, the concentration for 50% haemolysis (HC50) at 1 h in data set [15] was > 1000 µM.
As to `CCCCCCCCN(Cc1cccc2ccccc12)C(=O)C(CCCCNC(=O)OC(C)(C)C)NC(=O)OC(C)(C)C` (stereo not given), the concentration for half-maximal inhibition (IC50) with Plasmodium falciparum [4] is 3 µM. Also, the selectivity ratio in data set [12] worked out at 32. The HC50 at 1 h in [15] was found to be 96 µM.

The LD50 is the dose at which mortality reaches 50%. By IC50 is commonly meant the midpoint of a concentration-inhibition curve. In general, HC50 refers to the concentration giving 50% haemolysis.
